Most compounds without a hit are left out; they make up all but 3.5% or so of the library.
RGS4 block = human RGS4 inhibition | HEK293 M3R/RGS4 inducible, Fluo-4 calcium flux; stronger effect = higher value; triggered by carbachol at its EC20 | P49798 | B-score at 10 µM | 310,000 compounds, 0.45% hits | AID 463165;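 active = B-score, a plate-corrected calcium signal, over three deviations above library mean, with baseline fluorescence within five deviations of library mean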;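 note: RGS4 expression induced by doxycycline in cells with stable M3 receptor; B-score is computed from the integrated fluorescence ratio over baseline after carbachol; higher B-score means a larger calcium signal and so more RGS4 inhibition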
Target sequence (P49798 whole entry, looked up): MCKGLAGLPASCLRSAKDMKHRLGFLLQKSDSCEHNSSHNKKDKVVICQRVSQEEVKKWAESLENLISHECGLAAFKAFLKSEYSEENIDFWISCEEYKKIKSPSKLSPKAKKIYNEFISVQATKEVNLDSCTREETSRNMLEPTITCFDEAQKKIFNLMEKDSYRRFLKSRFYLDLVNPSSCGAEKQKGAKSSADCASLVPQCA
MrgX1 allo act = allosterically activates human MrgX1 receptor signaling. Q96LB2. MrgX1-HEK293, Fluo-4 calcium flux, FDSS; stronger effect = higher value. B-score at 10 µM. 310,000 compounds, 0.63% hits;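 active = plate-corrected calcium response at least 3 library SD above typical, normal starting fluorescence, not activating the receptor alone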;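 note: compound read alongside a low EC10 to EC30 dose of BAM8-22 agonist; peak minus trough fluorescence over baseline measured at the second addition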
Target sequence (Q96LB2 whole entry, looked up): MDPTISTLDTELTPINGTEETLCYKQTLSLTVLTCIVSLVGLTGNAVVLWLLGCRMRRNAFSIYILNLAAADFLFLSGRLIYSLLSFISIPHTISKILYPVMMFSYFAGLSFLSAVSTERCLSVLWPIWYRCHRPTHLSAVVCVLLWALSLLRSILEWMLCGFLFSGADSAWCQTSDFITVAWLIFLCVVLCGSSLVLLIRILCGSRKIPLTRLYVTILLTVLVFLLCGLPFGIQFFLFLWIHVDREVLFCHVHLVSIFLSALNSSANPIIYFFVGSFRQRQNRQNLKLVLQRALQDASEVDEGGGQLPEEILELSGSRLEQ
MrgX1 agonist = activates human MrgX1 receptor signaling; Q96LB2; MrgX1-HEK293 cells, Fluo-4 calcium fluorescence, agonist mode; stronger effect = higher value; B-score at 10 µM; 310,000 compounds, 0.44% hits;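 active = calcium response B-score plate-corrected fluorescence ratio at least 3 library SD, with starting fluorescence B-score inside 5 SD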
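Test system: HEK293 cells stably expressing human MrgX1 receptor; Input: fifteen thousand cells per well; Dosing: compound delivered in addition one of three; Schedule: overnight seeding, then 1 h dark dye loading; Technique: Fluo-4 NW calcium fluorescence; Measure: B-scored fluorescence response ratio; Controls: positive and negative controls per plate.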
MrgX1 antagonist = blocks BAM8-22 activation of human MrgX1 receptor | 310,000 compounds, 1.3% hits | Q96LB2 | AID 588676 | B-score at 10 µM | MRGX1-HEK293 calcium flux, Fluo-4, BAM8-22 antagonism; stronger effect = lower value;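 active = calcium-response B-score plate-corrected more than 3 library SD below zero, starting fluorescence within 5 deviations, no agonist response on first addition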;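 note: peak minus trough fluorescence over baseline after final BAM8-22 challenge near maximal dose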
RGS4 pot = potentiators or activators of RGS4 | HEK293 M3R/inducible RGS4, carbachol calcium flux Fluo4; stronger effect = lower value | 310,000 compounds, 0.92% hits | B-score at 10 µM;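 active = B-score of the integrated calcium signal more than 4 SD below the library mean, with starting fluorescence not abnormally high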;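 note: negative B-score means reduced calcium response which marks RGS4 activation or potentiation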
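test system = M3R-expressing HEK293 line, RGS4 induced by doxycycline | probe or stimulus = carbachol at ECmax as muscarinic agonist stimulus | timing = dye loading 30 min 37 °C, buffer rest 30 min RT | signal = calcium dye Fluo4 fluorescence | evaluation = B score from integrated fluorescence ratio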
MrgX1 ant reconf = confirmation of human MrgX1 receptor antagonists. MrgX1-HEK293, BAM8-22 calcium flux, Fluo-4; stronger effect = lower value. 2,300 compounds, 19% hits. shares compounds with MrgX1 antagonist. remaining BAM8-22 calcium response % of control (stronger effect = lower value), % at 10 µM. AID 602420;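 active = remaining agonist calcium response no higher than 100% minus 3 SD of agonist-only control wells, with starting fluorescence near control levels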;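 note: agonist BAM8-22 given at a near maximal EC90 to ECmax level; peak minus minimum fluorescence divided by baseline after agonist addition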
HEK293 Ca flux = counter-screen for MrgX1 antagonists: effect in parental HEK293 cells | AID 624111 | 4,000 compounds, 2% hits | shares compounds with MrgX1 antagonist | Fluo-4 calcium fluorescence, FDSS | fluorescence ratio F(max-min)/F0 at 10 µM;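 active = duplicate-averaged calcium fluorescence ratio at least three times the standard deviation of buffer wells, a nonspecific response in parental cells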
HEK293 Ca counter = activity in parental HEK293 cells without MrgX1; shares compounds with MrgX1 antagonist; parental HEK293 calcium flux, Fluo-4 fluorescence ratio; stronger effect = higher value; fluorescence ratio F(max-min)/F0 at 10 µM; 4,000 compounds, 0.4% hits; AID 624114;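 active = calcium fluorescence ratio, averaged over duplicates, at least 3 SD of the buffer-well ratio, meaning a nonspecific response in receptor-free cells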;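 note: untransfected parental HEK293 lacking MrgX1 used as counterscreen for MrgX1 allosteric activators; fluorescence change taken during the second addition on a kinetic imager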
HEK293 Ca cntr2 = counter-screen for MrgX1 activators: effect in parental HEK293 cells | fluorescence ratio F(max-min)/F0 at 10 µM | 4,000 compounds, 8.7% hits | Fluo-4 calcium fluorescence (FDSS); stronger effect = higher value | shares compounds with MrgX1 antagonist | AID 624115;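 active = calcium fluorescence ratio at least three times the spread of buffer wells, meaning a non-specific response in parental cells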
Of the large screens only hits and unclear results are named; the others gave an inactive call (follow-up assays come after a bar, where shown).

N#C/C(=C(/O)COc1ccccc1)c1nc2ccccc2s1	none
CCOC(=O)C1=C(C)NC(=S)NC1c1ccc(-c2ccc(Cl)cc2)o1 (stereo not given)	MrgX1 antagonist -4.8 | MrgX1 ant reconf inactive | HEK293 Ca flux inactive | HEK293 Ca counter inactive | HEK293 Ca cntr2 inactive
CCN1CCN(c2ncnc3c2nnn3Cc2ccccc2)CC1	MrgX1 antagonist -4.6 | MrgX1 ant reconf inactive | HEK293 Ca flux inactive | HEK293 Ca counter inactive | HEK293 Ca cntr2 inactive
Cc1ccc2c(C(=O)CN3CCN(c4ccccc4)CC3)c(C)[nH]c2c1	MrgX1 antagonist -7.3 | MrgX1 ant reconf inactive | HEK293 Ca flux inactive | HEK293 Ca counter inactive | HEK293 Ca cntr2 inactive
CC(C)(C)OC(=O)N1CCC(C(=O)N[C@@H](Cc2ccccc2)C(=O)O)CC1	none
O=C(CNC(=O)C(c1ccccc1)c1ccccc1)N/N=C\c1cccc(O)c1	none
CC(=O)N(NC(=O)c1ccccc1Cl)C1CC(=O)N(c2ccc(C)cc2)C1=O (stereo not given)	none
O=C(NC1CCCCCC1)c1ccc(Br)o1	none
CCOc1ccc2c(c1)C(NC(C)=O)C(=O)N2CCN1CCOCC1 (stereo not given)	MrgX1 antagonist -12 | MrgX1 ant reconf inactive | HEK293 Ca flux inactive | HEK293 Ca counter inactive | HEK293 Ca cntr2 inactive
Cc1ccc(-c2csc(NC(=O)c3ccc4c(=O)n5c(nc4c3)CCCCC5)n2)cc1	MrgX1 antagonist -5.5 | MrgX1 ant reconf 71% | HEK293 Ca flux inactive | HEK293 Ca counter inactive | HEK293 Ca cntr2 inactive
Cc1cccc(NC(=S)NC(C)CCc2ccccc2)c1 (stereo not given)	MrgX1 antagonist -7.8 | MrgX1 ant reconf inactive | HEK293 Ca flux inactive | HEK293 Ca counter inactive | HEK293 Ca cntr2 inactive
Cc1c(C(N)=O)sc2ncn(CC(=O)N(C)C3CCCCC3)c(=O)c12	none
C=CCOc1ccc(C2C(C(=O)c3ccco3)=C(O)C(=O)N2c2nnc(C)s2)cc1 (stereo not given)	MrgX1 antagonist -5 | MrgX1 ant reconf inactive | HEK293 Ca flux inactive | HEK293 Ca counter inactive | HEK293 Ca cntr2 inactive
C=C(C)CSc1nc(C)c(Cc2ccccc2)c(=O)[nH]1	MrgX1 antagonist -6.7 | MrgX1 ant reconf 85% | HEK293 Ca flux inactive | HEK293 Ca counter inactive | HEK293 Ca cntr2 inactive
CCn1ccnc1CN1CCN(CCC(C)C)C(CCO)C1 (stereo not given)	MrgX1 antagonist -6.19 | MrgX1 ant reconf inactive | HEK293 Ca flux inactive | HEK293 Ca counter inactive | HEK293 Ca cntr2 inactive
COCCNC(=O)c1ccc(C)cc1C	MrgX1 antagonist -5.3 | MrgX1 ant reconf 73% | HEK293 Ca flux inactive | HEK293 Ca counter inactive | HEK293 Ca cntr2 inactive
COc1cccc(OCCCOc2ccccc2C(C)C)c1	MrgX1 antagonist -6.9 | MrgX1 ant reconf inactive | HEK293 Ca flux inactive | HEK293 Ca counter inactive | HEK293 Ca cntr2 inactive
C=CCOC(=O)C1=C(C)Nc2nnnn2C1c1cccs1 (stereo not given)	none
Cc1sc2ccccc2[n+]1CC(=O)c1ccccc1	none
C[C@H]1CN=C2N(CCNC(=O)CCC3CCCCC3)[C@H](Cc3ccc(O)cc3)CN21	none
CC(C)(C)C(=O)Nc1cccc(-c2ncon2)c1	none
Cc1cc2cc3c(cc2nc1SCc1ccccn1)OCCO3	MrgX1 antagonist -6.5 | MrgX1 ant reconf inactive | HEK293 Ca flux inactive | HEK293 Ca counter inactive | HEK293 Ca cntr2 inactive
CCOc1ccc(-c2c(C(=O)N/N=C/c3sccc3C)nnn2-c2nonc2N)cc1	none
O=[N+]([O-])c1ccc(-c2nc3ccc([N+](=O)[O-])cc3[nH]2)cc1	MrgX1 antagonist -10 | MrgX1 ant reconf inactive | HEK293 Ca flux inactive | HEK293 Ca counter inactive | HEK293 Ca cntr2 inactive
Cc1ccc2nc3sc(C(=O)N4CCCc5ccccc54)c(N)c3cc2c1	MrgX1 antagonist -5.7 | MrgX1 ant reconf inactive | HEK293 Ca flux 0.58 | HEK293 Ca counter inactive | HEK293 Ca cntr2 inactive
Cc1ccc(C2=Nc3ccccc3NC(C)(c3ccc(C)o3)C2)o1 (stereo not given)	none
CCc1nnc(SCC(=O)Nc2ccc(N3CCOCC3)cc2)n1C	MrgX1 antagonist -5.6 | MrgX1 ant reconf inactive | HEK293 Ca flux inactive | HEK293 Ca counter inactive | HEK293 Ca cntr2 inactive
COc1ccc(C2C(C(=O)c3ccco3)=C(O)C(=O)N2c2nnc(C)s2)cc1 (stereo not given)	none
C#CCOCCOCCOCCNc1nc(N2CCN(C(=O)CCCCCCCCCCNC(=O)Cn3cc(C[C@@H](C)O)nn3)CC2)nc(N2CCN(C(=O)CCCCCCCCCCNC(=O)[C@@H]([C@H](C)O)n3cc(C)nn3)CC2)n1	none (no result: RGS4 block, RGS4 pot)
COC(=O)C(CC(C)C)NC(=O)C(Cc1ccccc1)NC(=O)C1CCCN1C(=O)OC(C)(C)C (stereo not given)	none
CCCCN1CC[C@H]2C=CC[C@@H](C(=O)NCCc3ccccc3)[C@H]2C1=O	MrgX1 antagonist -6.1 | MrgX1 ant reconf inactive | HEK293 Ca flux inactive | HEK293 Ca counter inactive | HEK293 Ca cntr2 inactive
CCn1c(=O)[nH]c2cc(C(=O)Nc3cc(C)cc(C)c3)ccc2c1=O	MrgX1 antagonist -5.1 | MrgX1 ant reconf 82% | HEK293 Ca flux inactive | HEK293 Ca counter inactive | HEK293 Ca cntr2 inactive
Cc1ccc(CNC(=O)C2CCC(=O)N(C3CC3)C2)cc1 (stereo not given)	none
Cc1ccc(C)c(S(=O)(=O)N2CCN(C(=O)CSC(=S)N3CCCC3)CC2)c1	MrgX1 antagonist -5.3 | MrgX1 ant reconf inactive | HEK293 Ca flux inactive | HEK293 Ca counter inactive | HEK293 Ca cntr2 inactive
COc1ccc(C(=O)N2CCCc3ccccc32)cc1	none
c1ccc(CN2CCN(c3ncnc4c3[nH]c3ccccc34)CC2)cc1	MrgX1 antagonist -6.1 | MrgX1 ant reconf 53% | HEK293 Ca flux inactive | HEK293 Ca counter inactive | HEK293 Ca cntr2 inactive
COc1ccc(S(=O)(=O)Nc2nc3ccccc3nc2Nc2ccc3c(c2)OCO3)cc1	MrgX1 antagonist -5.1 | MrgX1 ant reconf inactive | HEK293 Ca flux inactive | HEK293 Ca counter inactive | HEK293 Ca cntr2 inactive
Cn1c(CNC(=O)c2ccc(Cl)cc2)nnc1SCC(=O)NC1CCCC1	none
Cc1ccccc1-c1nn(-c2ccc(F)cc2F)cc1CNCC(C)O (stereo not given)	none
Cc1ccc(C(=O)NC2CC3CCC(C2)N3Cc2ccco2)cc1 (stereo not given)	MrgX1 antagonist -7.8 | MrgX1 ant reconf inactive | HEK293 Ca flux inactive | HEK293 Ca counter inactive | HEK293 Ca cntr2 inactive
CC(=O)Nc1ccc(S(=O)(=O)NCC2CCC(C(=O)NC(C)c3ccccc3)CC2)cc1 (stereo not given)	MrgX1 antagonist -6 | MrgX1 ant reconf inactive | HEK293 Ca flux inactive | HEK293 Ca counter inactive | HEK293 Ca cntr2 inactive
O=C(CCS(=O)(=O)Cc1ccccc1)NC1CCCCC1	MrgX1 antagonist -4.9 | MrgX1 ant reconf inactive | HEK293 Ca flux inactive | HEK293 Ca counter inactive | HEK293 Ca cntr2 inactive

Screening data (PubChem)
